Measured values: article PMC8112392 (Science signaling, 2021)
“Also recorded” adds a separate entry of the source.

Biological target: Tlp10^LBD H193A (Campylobacter jejuni, UniProt Q0PCA6, H193A)
Test: biochemical
Format: binding, C. jejuni
Details: not given

| Compound | Kd |
| --- | --- |
| C[C@H](O)[C@@H](O)[C@@H](O)[C@H](O)C=O [fucose] | 28 ± 3 µM |
| N[C@@H](CC(=O)O)C(=O)O [aspartate] | 30.9 ± 9 µM |

Same assay, conditions: read-out: KD Tlp10^LBD H193A; SPR, mean ± s.d., n = 3

| Compound | Kd |
| --- | --- |
| rhamnose | 9.8 ± 0.95 µM |
| O=C(O)CCC(=O)C(=O)O [α-ketoglutarate] | 370 ± 63 µM |
| fumarate | 213 ± 59 µM |

Biological target: Tlp10^LBD Y70A (Campylobacter jejuni, UniProt Q0PCA6, Y70A)
Test: biochemical
Format: binding, C. jejuni
Details: not given

| Compound | Kd |
| --- | --- |
| C[C@H](O)[C@@H](O)[C@@H](O)[C@H](O)C=O [fucose] | 34 ± 7 µM |
| N[C@@H](CC(=O)O)C(=O)O [aspartate] | 38.9 ± 11 µM |

Same assay, conditions: read-out: KD Tlp10^LBD Y70A; SPR, mean ± s.d., n = 3

| Compound | Kd |
| --- | --- |
| rhamnose | 8.2 ± 3 µM |
| O=C(O)CCC(=O)C(=O)O [α-ketoglutarate] | 385 ± 40 µM |
| fumarate | 185 ± 25 µM |

Biological target: T1, Tlp10^LBD wild type (Campylobacter jejuni, UniProt Q0PCA6)
Test: not given
Format: binding
Details: competition SPR, compounds at 10x KD

| Compound | ligand-binding site on Tlp10^LBD |
| --- | --- |
| rhamnose | site B |
| O=C(O)CCC(=O)C(=O)O [α-ketoglutarate] | site A |
| fumarate | site A |
| O=C[C@H](O)[C@@H](O)[C@@H](O)[C@H](O)CO [galactose] | site B |
| C[C@H](O)[C@@H](O)[C@@H](O)[C@H](O)C=O [fucose] | site B |
| N[C@@H](CC(=O)O)C(=O)O [aspartate] | both site A and site B with a preference for site B |

Biological target: Tlp10^LBD N115A (Campylobacter jejuni, UniProt Q0PCA6, N115A)
Test: biochemical
Format: binding, C. jejuni
Details: not given

| Compound | Kd |
| --- | --- |
| C[C@H](O)[C@@H](O)[C@@H](O)[C@H](O)C=O [fucose] | 22 ± 2 µM |
| N[C@@H](CC(=O)O)C(=O)O [aspartate] | 29.5 ± 8 µM |

Same assay, conditions: read-out: KD Tlp10^LBD N115A; SPR, mean ± s.d., n = 3

| Compound | Kd |
| --- | --- |
| rhamnose | 18.2 ± 1.9 µM |
| O=C(O)CCC(=O)C(=O)O [α-ketoglutarate] | 630 ± 27 µM |
| fumarate | 242 ± 30 µM |

Tested on: C. jejuni 11168-O
Test: not given
Format: cell-based
Details: nutrient-depleted chemotaxis assay, 2 mM ligand

| Compound | migration of Δtlp10^LBD strain towards ligand compared to wild-type | Tlp10-mediated chemotactic response type |
| --- | --- | --- |
| rhamnose | not significantly affected |  |
| O=C(O)CCC(=O)C(=O)O [α-ketoglutarate] | not significantly affected |  |
| fumarate |  | attractants |
| O=C[C@H](O)[C@@H](O)[C@@H](O)[C@H](O)CO [galactose] | One-log increase in migration | repellent |
| C[C@H](O)[C@@H](O)[C@@H](O)[C@H](O)C=O [fucose] |  | attractants |
| N[C@@H](CC(=O)O)C(=O)O [aspartate] |  | attractants |

Tested on: C. jejuni 11168-O adherence to Caco-2, HCT116 and HCT116MUC1 cells
Test: Adherence of C. jejuni to cultured human cells with glycan competition
Format: cell-based
Details: 11168-O wild-type and Δtlp10^LBDc strains, 5 mM glycan

| Compound | effect on adherence to all cell lines tested |
| --- | --- |
| O=C[C@H](O)[C@@H](O)[C@@H](O)[C@H](O)CO [galactose] | suppressed the adherence |
| C[C@H](O)[C@@H](O)[C@@H](O)[C@H](O)C=O [fucose] | suppressed the adherence; also recorded: less effective than that by galactose |

Tested on: Tlp10^LBD
Test: Glycan and small molecule array binding of purified Tlp10 LBD
Design: species or system C. jejuni
Details: binding to Tlp10^LBD on glycan / small molecule array

| Compound | array |
| --- | --- |
| rhamnose | + |
| fumarate | + |
| O=C[C@H](O)[C@@H](O)[C@@H](O)[C@H](O)CO [galactose] | + |
| C[C@H](O)[C@@H](O)[C@@H](O)[C@H](O)C=O [fucose] | + |
| N[C@@H](CC(=O)O)C(=O)O [aspartate] | + |

Same assay, conditions: glycan array

| Compound | interaction of Tlp10^LBD with complex glycans |
| --- | --- |
| CC(=O)N[C@@H](C=O)[C@@H](O[C@@H]1O[C@H](CO)[C@H](O)[C@H](O)[C@H]1O)[C@H](O[C@@H]1O[C@@H](C)[C@@H](O)[C@@H](O)[C@@H]1O)[C@H](O)CO [Lewis^a antigen] | interacted |
| Fucα1–2Galβ1–3GalNAcβ1–4(Neu5Acα2–3) Galβ1–4Glc [human ganglioside GM1] | interacted |

Biological target: Tlp10^LBD N120A (Campylobacter jejuni, UniProt Q0PCA6, N120A)
Test: biochemical
Format: binding, C. jejuni
Details: not given

| Compound | Kd |
| --- | --- |
| C[C@H](O)[C@@H](O)[C@@H](O)[C@H](O)C=O [fucose] | 19.2 ± 4 µM |
| N[C@@H](CC(=O)O)C(=O)O [aspartate] | 48 ± 7 µM |

Same assay, conditions: read-out: KD Tlp10^LBD N120A; SPR, mean ± s.d., n = 3

| Compound | Kd |
| --- | --- |
| rhamnose | 17.9 ± 3.7 µM |
| O=C(O)CCC(=O)C(=O)O [α-ketoglutarate] | 580 ± 43 µM |
| fumarate | 317 ± 34 µM |

Tested on: C. jejuni 11168-O
Test: μ-Slide chemotaxis cell enumeration assay
Format: cell-based
Details: 10 mM chemoeffector
Outline: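 Wild-type, Δtlp10LBD and complemented strains are harvested from MHA plates into PBS, adjusted to OD600 1 and mixed 1:1 (vol:vol) with 1% LMT. The opposite μ-Slide reservoir holds chemoeffector (final 10 mM) in LMT (final 0.35%). Slides are incubated 3 h at 42°C, microaerobic. Cells in the chemoeffector reservoir are enumerated by viable count. Three biological repeats are run, each in triplicate.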

| Compound | migration of Δtlp10^LBD cells toward ligand compared with wild-type | Tlp10-mediated chemotactic response type |
| --- | --- | --- |
| rhamnose | No significant differences |  |
| O=C[C@H](O)[C@@H](O)[C@@H](O)[C@H](O)CO [galactose] | increased | repellent response |
| C[C@H](O)[C@@H](O)[C@@H](O)[C@H](O)C=O [fucose] | decreased | attractant response |

Biological target: T1, Tlp10^LBD wild type
Test: biochemical
Format: binding
Details: KD Tlp10^LBD Wild-type, SPR, Table 2, mean ± s.d., n = 3

| Compound | Kd |
| --- | --- |
| C[C@H](O)[C@@H](O)[C@@H](O)[C@H](O)C=O [fucose] | 30 ± 4.1 µM |
| N[C@@H](CC(=O)O)C(=O)O [aspartate] | 32.3 ± 10 µM |

Same assay, conditions: KD, SPR, wild-type Tlp10^LBD, mean ± SD, n = 3

| Compound | Kd |
| --- | --- |
| C[C@H](O)[C@@H](O)[C@@H](O)[C@H](O)C=O [fucose] | 30 ± 4.1 µM |
| N[C@@H](CC(=O)O)C(=O)O [aspartate] | 32.3 ± 10 µM |

Same assay, conditions: SPR, wild-type Tlp10^LBD, mean ± SD, n = 3

| Compound | Kd |
| --- | --- |
| O=C(O)CCC(=O)C(=O)O [α-ketoglutarate] | 403 ± 13 µM |
| fumarate | 282 ± 68 µM |

Same assay, conditions: binding to Tlp10^LBD by SPR

| Compound | SPR |
| --- | --- |
| rhamnose | + |
| O=C(O)CCC(=O)C(=O)O [α-ketoglutarate] | + |
| fumarate | + |
| O=C[C@H](O)[C@@H](O)[C@@H](O)[C@H](O)CO [galactose] | + |
| C[C@H](O)[C@@H](O)[C@@H](O)[C@H](O)C=O [fucose] | + |
| N[C@@H](CC(=O)O)C(=O)O [aspartate] | + |

Same assay, conditions: read-out: KD Tlp10^LBD Wild-type; SPR, Table 2, mean ± s.d., n = 3

| Compound | Kd |
| --- | --- |
| rhamnose | 11.1 ± 2 µM |
| O=C(O)CCC(=O)C(=O)O [α-ketoglutarate] | 403 ± 13 µM |
| fumarate | 282 ± 68 µM |

Tested on: C. jejuni 11168-O
Test: Biofilm assay
Format: cell-based
Details: wild-type C. jejuni 11168-O, 10 mM galactose

| Compound | reduction of biofilm formation compared to untreated cells |
| --- | --- |
| O=C[C@H](O)[C@@H](O)[C@@H](O)[C@H](O)CO [galactose] | up to 46% |

Same assay, conditions: Δtlp10^LBD mutant, 10 mM galactose

| Compound | change in biofilm formation |
| --- | --- |
| O=C[C@H](O)[C@@H](O)[C@@H](O)[C@H](O)CO [galactose] | no significant change |
